Measured values taken from ChEMBL document CHEMBL1123619, “Isothiourea derivatives of 6-phenyl-2,3,5,6-tetrahydroimidazo[2,1-b]thiazole with broad-spectrum anthelmintic activity” (J Med Chem, 1987).

Key:
Felis catus = assay: Antihelmethic activity expressed as the percentage of worms eliminated in the feces in cat tapeworm at peroral dose of 30 mg/kg; worms expelled and no futher segments appeared in the feces for the duration of the test; type: functional, organism-based; design: dose 30 mg/kg
Canis familiaris = assay: Antihelmethic activity expressed as the percentage of worms eliminated in the feces in dog toxascaris at peroral dose of 30 mg/kg; worms voided and toxascaris egg count reduced to zero for the duration of the test; type: functional, organism-based; design: dose 30 mg/kg; settings: Canis lupus familiaris
Mus musculus [1] = assay: Nematocidal activity against Nematospiroides dubius induced necropsy in mouse, after oral administration of 100 mg/kg of the compound; type: functional
Procedure, shortened: (§1)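 Seven-week-old female LACA mice infected orally with 100 N. dubius L3 larvae; single gavage dose given at day 10 of infection, groups of four mice; necropsy 4 days later; percent activity from worm burdens of treated versus untreated groups.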

Mus musculus [2] = assay: Nematocidal against Nematospiroides dubius in mouse was determined at 100 mg/kg peroral dose of compound; type: functional; settings: route oral; procedure, shortened: as §1
Mus musculus [3] = assay: Nematocidal against Nematospiroides dubius in mouse was determined at 25 mg/kg peroral dose of compound; type: functional; settings: route oral; procedure, shortened: as §1
Mus musculus [4] = assay: Nematocidal against Nematospiroides dubius in mouse was determined at 50 mg/kg peroral dose of compound; type: functional; settings: route oral; procedure, shortened: as §1
Mus musculus [5] = assay: Nematocidal activity against Nematospiroides dubius induced necropsy in mouse, after oral administration of 100 mg/kg; type: functional; procedure, shortened: as §1
[6] = test system: Heligmosomoides polygyrus; assay: Nematocidal activity against Nematospiroides dubius induced necropsy in mouse, oral administration 200 mg/kg; type: functional; procedure, shortened: as §1
Mus musculus [7] = assay: Nematocidal activity against Nematospiroides dubius induced necropsy in mouse, after oral administration of 50 mg/kg of the compound; type: functional; procedure, shortened: as §1
Ovis aries [8] = assay: Antihelmethic activity expressed as the percentage of worms eliminated in the feces in sheep abomasum at peroral dose of 15 mg/kg against Trichostrongylus axei; type: functional; settings: route oral
Procedure, shortened: (§2)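 Sheep given a single dose, oral or subcutaneous. Total daily feces collected for 4 days after treatment and examined for expelled worms. Necropsy at day 7 after dosing; lungs, liver and gastrointestinal tract removed and remaining worms identified. Activity calculated by comparing worms passed in feces with those remaining at autopsy. Single animals per test unless otherwise indicated.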

Ovis aries [9] = assay: Antihelmethic activity expressed as the percentage of worms eliminated in the feces in sheep abomasum at peroral dose of 30 mg/kg against Haemonchus contortus; type: functional; settings: route oral; procedure, shortened: as §2
Ovis aries [10] = species: Ovis aries; assay: (§3) Antihelmethic activity expressed as the percentage of worms eliminated in the feces in sheep species.; type: functional
Procedure, shortened: (§4)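 Sheep; total daily faeces collected for 4 days after treatment and searched for expelled worms; necropsy 7 days post-dose with lungs, liver and GI tract examined and worms identified; activity from worms passed in faeces versus worms remaining in host at autopsy.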

Ovis aries [11] = species: Ovis aries; assay: as §3; type: functional; procedure, shortened: as §4; remark: listed apart in the source
Ovis aries [12] = assay: Antihelmethic activity expressed as the percentage of worms eliminated in the feces in sheep […] at subcuteneous dose of 30 mg/kg against Lungworm Dictyocaulus filaria.; type: functional; procedure, shortened: as §2
Ovis aries [13] = assay: Antihelmethic activity expressed as the percentage of worms eliminated in the feces in sheep large bowel at subcuteneous dose of 30 mg/kg against Trichuris ovis.; type: functional; procedure, shortened: as §2
Ovis aries [14] = assay: Antihelmethic activity expressed as the percentage of worms eliminated in the feces in sheep large bowel at subcuteneous dose of 30 mg/kg against chabertia ovina.; type: functional; procedure, shortened: as §2
Ovis aries [15] = assay: Antihelmethic activity expressed as the percentage of worms eliminated in the feces in sheep large bowl at peroral dose of 15 mg/kg against chabertia ovina.; type: functional; settings: route oral; procedure, shortened: as §2
Ovis aries [16] = assay: Antihelmethic activity expressed as the percentage of worms eliminated in the feces in sheep small intestine at peroral dose of 15 mg/kg against Capillaria species.; type: functional; settings: route oral; procedure, shortened: as §2
Ovis aries [17] = assay: Antihelmethic activity expressed as the percentage of worms eliminated in the feces in sheep small intestine at peroral dose of 15 mg/kg against Strongyloides papillosus; type: functional; settings: route oral; procedure, shortened: as §2
Ovis aries [18] = assay: Antihelmethic activity expressed as the percentage of worms eliminated in the feces in sheep small intestine at peroral dose of 30 mg/kg against Bunostomum trigonocephalum.; type: functional; settings: route oral; procedure, shortened: as §2
Ovis aries [19] = assay: Antihelmethic activity expressed as the percentage of worms eliminated in the feces in sheep small intestine at peroral dose of 30 mg/kg against Cooperia curticei; type: functional; settings: route oral; procedure, shortened: as §2
Ovis aries [20] = assay: Antihelmethic activity expressed as the percentage of worms eliminated in the feces in sheep small intestine at peroral dose of 30 mg/kg against Strongyloides papillosus; type: functional; settings: route oral; procedure, shortened: as §2
Ovis aries [21] = assay: Anthelmintic activity against adult liver fluke (Fasciola hepatica) in sheep, after peroral administration of 15 mg/kg was determined; type: functional; settings: route oral
Procedure, shortened: (§5)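 Sheep dosed with a single oral dose. Fecal fluke egg output monitored after treatment. Animals necropsied only if the fecal egg count fell. Postmortem Fasciola hepatica burdens compared with untreated control sheep (mean of 10 controls). Single animals per test unless otherwise indicated, with group size given in parentheses. I denotes no effect on fecal fluke egg output.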

Ovis aries [22] = assay: Anthelmintic activity against adult liver fluke (Fasciola hepatica) in sheep, after peroral administration of 20 mg/kg was determined; type: functional; settings: route oral; procedure, shortened: as §5
Ovis aries [23] = assay: Antihelmethic activity expressed as the percentage of worms eliminated in the feces in sheep small intestine at subcuteneous dose of 30 mg/kg against Strongyloides papillosus; type: functional; procedure, shortened: as §2
Ovis aries [24] = assay: Antihelmethic activity expressed as the percentage of worms eliminated in the feces in sheep small intestine at subcuteneous dose of 30 mg/kg against Trichostrongylus axei; type: functional; procedure, shortened: as §2
Ovis aries [25] = assay: Toxic activity expressed as the percentage against liver fluke in the sheep at 15 mg/kg peroral administration of dose; type: ADME, organism-based; design: dose 15 mg/kg, route oral; settings: in vivo, po
Procedure, shortened: (§6)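 Fasciola hepatica in sheep, controlled test; animals necropsied only when fecal egg count fell; postmortem fluke burdens compared with untreated control sheep (10 controls).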

Ovis aries [26] = assay: Toxic activity expressed as the percentage against liver fluke in the sheep at 30 mg/kg peroral administration of dose; type: ADME, organism-based; design: dose 30 mg/kg, route oral; settings: in vivo, po; procedure, shortened: as §6
Ovis aries [27] = assay: Toxic activity expressed as the percentage against liver fluke in the sheep at 300 mg/kg peroral administration of dose; no toxic symptoms observed; type: ADME, organism-based; design: dose 300 mg/kg, route oral; settings: in vivo, po
Ovis aries [28] = assay: Antihelmethic activity expressed as the percentage of worms eliminated in the feces in sheep small intestine at peroral dose of 30 mg/kg against Trichostrongylus axei; type: functional; settings: route oral; procedure, shortened: as §2
Ovis aries [29] = assay: Antihelmethic activity expressed as the percentage of worms eliminated in the feces in sheep small intestine at subcuteneous dose of 30 mg/kg against Bunostomum trigonocephalum.; type: functional; procedure, shortened: as §2
Ovis aries [30] = assay: Antihelmethic activity expressed as the percentage of worms eliminated in the feces in sheep small intestine at subcuteneous dose of 30 mg/kg against Nematodirus species; type: functional; procedure, shortened: as §2
Ovis aries [31] = assay: Antihelmethic activity expressed as the percentage of worms eliminated in the feces in sheep large bowel at peroral dose of 15 mg/kg against Trichuris ovis.; type: functional; settings: route oral; procedure, shortened: as §2
Ovis aries [32] = assay: Antihelmethic activity expressed as the percentage of worms eliminated in the feces in sheep large bowel at peroral dose of 30 mg/kg against Lungworm Dictyocaulus filaria.; type: functional; settings: route oral; procedure, shortened: as §2
Ovis aries [33] = assay: Antihelmethic activity expressed as the percentage of worms eliminated in the feces in sheep large bowel at peroral dose of 30 mg/kg against Oesophagostomum columbianum.; type: functional; settings: route oral; procedure, shortened: as §2
Ovis aries [34] = assay: Antihelmethic activity expressed as the percentage of worms eliminated in the feces in sheep large bowel at peroral dose of 30 mg/kg against Trichuris ovis.; type: functional; settings: route oral; procedure, shortened: as §2
Ovis aries [35] = assay: Antihelmethic activity expressed as the percentage of worms eliminated in the feces in sheep large bowel at peroral dose of 30 mg/kg against chabertia ovina.; type: functional; settings: route oral; procedure, shortened: as §2
Ovis aries [36] = assay: Antihelmethic activity expressed as the percentage of worms eliminated in the feces in sheep […] at subcuteneous dose of 30 mg/kg against Liver fluke Fasciola hepatica.; type: functional
Ovis aries [37] = assay: Antihelmethic activity expressed as the percentage of worms eliminated in the feces in sheep […] at peroral dose of 15 mg/kg against Liver fluke Fasciola hepatica.; type: functional; settings: route oral

SMILES: CS/C(=N\c1cccc(C2CN3CCSC3=N2)c1)Nc1ccc(C#N)cc1 (stereo not given)
- Activity (Felis catus): no toxic symptoms
- Activity (Canis familiaris): no toxic symptoms
- Activity (Mus musculus [1]): 100%
- Activity (Mus musculus [2]): 100
- Activity (Mus musculus [3]): 68
- Activity (Mus musculus [4]): 99
- Reduction (Mus musculus [5]): 99%
- Reduction [6]: 100%
- Activity (Mus musculus [7]): 99%
- Reduction (Mus musculus [7]): 74%
- Activity (Ovis aries [8]): 92%
- Activity (Ovis aries [9]): 100%
- Activity (Ovis aries [10]): 100%
- Activity (Ovis aries [11]): 100%
- Activity (Ovis aries [12]): 100%
- Activity (Ovis aries [13]): 100%
- Activity (Ovis aries [14]): 96%
- Activity (Ovis aries [15]): 99%
- Activity (Ovis aries [16]): 0%
- Activity (Ovis aries [17]): 100%
- Activity (Ovis aries [18]): 100%
- Activity (Ovis aries [19]): 100%
- Activity (Ovis aries [20]): 100%
- Activity (Ovis aries [21]): 83%
- Activity (Ovis aries [22]): 89%
- Activity (Ovis aries [23]): 100%
- Activity (Ovis aries [24]): 100%
- Activity (Ovis aries [25]): 83%
- Activity (Ovis aries [26]): 97%
- Activity (Ovis aries [27]): no toxic symptoms
- Activity (Ovis aries [28]): 100%
- Activity (Ovis aries [29]): 100%
- Activity (Ovis aries [30]): 100%
- Activity (Ovis aries [31]): 100%
- Activity (Ovis aries [32]): 100%
- Activity (Ovis aries [33]): 93%
- Activity (Ovis aries [34]): 100%
- Activity (Ovis aries [35]): 100%
- Activity (Ovis aries [36]): 100%
- Activity (Ovis aries [37]): 100%
